Assay [1] deals with T1, Glucagon-like peptide 1 receptor (Homo sapiens, UniProt P43220). Kind of assay: Agonist activity at human GLP1 assessed as stimulation of cAMP. The format is functional. An outline of the steps:
(§1)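 cAMP production was measured in a membrane-based assay at the human GLP-1 receptor. Potency is reported as EC50 and efficacy as Emax (%).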

Assay [2] has as its target T1, Glucagon-like peptide 1 receptor. Kind of assay: Agonist activity at human GLP1 assessed as stimulation of cAMP relative to cAMP. In kind it is functional. A digest of the protocol:
as §1

For assay [3] the target is unchanged. Kind of assay: Effect on augmentation of [125]GLP1 binding to human GLP1. To be noted: read-out: IC50 (the source's name). An outline of the steps: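 Test agents were incubated with human GLP-1 receptor and GLP-1, and the rise in GLP-1 binding was followed across agent concentrations. IC50 is the agent concentration giving 50% of its maximal augmentation of GLP-1 binding.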

Assay [4] is filed under the species Mus musculus. Nature of the assay: Effect on release of insulin in mouse islets. In kind it is functional.
The test system of assay [5] is Pancreas. Nature of the assay: Effect on release of insulin in perfused rat pancreas. The format is functional, tissue-based.

The Emax is the size of the effect at its maximum, as opposed to the concentration needed.

Molecules are shown by their SMILES. pEC50: −log10 of the molar value. Calls of active or inactive are those of the source. The calls are words filed in the database; no cut-off is given here.

T1 sequence (P43220 whole entry): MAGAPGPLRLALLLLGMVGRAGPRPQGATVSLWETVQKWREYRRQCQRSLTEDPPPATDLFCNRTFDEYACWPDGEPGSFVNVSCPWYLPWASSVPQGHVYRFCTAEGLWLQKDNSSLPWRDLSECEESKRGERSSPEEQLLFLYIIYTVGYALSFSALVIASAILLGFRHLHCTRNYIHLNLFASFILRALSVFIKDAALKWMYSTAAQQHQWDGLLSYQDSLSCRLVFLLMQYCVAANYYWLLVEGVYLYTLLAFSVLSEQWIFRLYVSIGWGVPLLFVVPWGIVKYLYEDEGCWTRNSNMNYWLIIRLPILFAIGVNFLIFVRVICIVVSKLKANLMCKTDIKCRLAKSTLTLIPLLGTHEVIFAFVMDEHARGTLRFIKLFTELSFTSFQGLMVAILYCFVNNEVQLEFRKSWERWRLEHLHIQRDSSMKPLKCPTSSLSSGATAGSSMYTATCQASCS

As to `CN(C)c1nc2cc(Cl)c(Cl)cc2nc1S(C)(=O)=O`, the pEC50 was 5.66 in assay [1] and 6.28 in assay [3]. Besides, in assay [2], the Emax worked out at 47%.

Take `CCC(C)Nc1nc2cc(Cl)c(Cl)cc2nc1S(C)(=O)=O` (stereo unspecified): in assay [1], the pEC50 was 6.76. In assay [2], the Emax is 94%.

With `CC(C)c1nc2cc(Cl)c(Cl)cc2nc1S(=O)(=O)Cc1ccc(S(=O)(=O)CC2CC2)cc1`, in assay [1], the pEC50 is 5.48. Further, the Emax in assay [2] was determined as 64%.

Regarding `CC(C)Nc1nc2cc(Cl)c(Cl)cc2nc1S(C)(=O)=O`, the pEC50 in assay [1] is 6.67; in assay [3], 6.97. The Emax in assay [2] was found to be 82%.

Consider `COC(=O)c1cc2cc(Cl)c(Cl)cc2nc1S(C)(=O)=O`, for which the result in assay [1] was inactive.

As to `CC(C)C(=O)c1nc2cc(Cl)c(Cl)cc2nc1C(C)C`, the Emax in assay [2] is less than 2%. Further, in assay [3], the pEC50 is less than 5.00.

On to `CON(C)c1nc2cc(Cl)c(Cl)cc2nc1S(C)(=O)=O`, for which the pEC50 in assay [1] is 5.59. In assay [2], the Emax was determined as 52%.

As to `CC(C)c1nc2cc(Cl)c(Cl)cc2nc1S(=O)(=O)Cc1ccc(S(C)(=O)=O)cc1`, the pEC50 is 5.92 in assay [1] and 6.34 in assay [3]. In addition, the Emax in assay [2] was found to be 63%.

Turning to `CCOC(=O)c1nc2cc(Cl)c(Cl)cc2nc1C(F)(F)F`, the Emax in assay [2] is less than 2%.

On to `CC(C)N(C)c1nc2cc(Cl)c(Cl)cc2nc1S(C)(=O)=O`, for which the pEC50 in assay [1] was 5.74; in assay [3], 6.34. In addition, the Emax in assay [2] was 75%.

Take `O=S1(=O)CCCc2nc3cc(Cl)c(Cl)cc3nc21`: in assay [1], the outcome was inactive.

As to `CC(C)(C)Nc1nc2c(Cl)cc(C(F)(F)F)cc2nc1S(C)(=O)=O`, the pEC50 in assay [1] is 5.66. The Emax in assay [2] was found to be 42%.

For `CCCc1nc2cc(Cl)c(Cl)cc2nc1S(C)(=O)=O`, the pEC50 in assay [1] is 5.92; in assay [3], 6.39. Besides, the Emax in assay [2] is 68%.

In the case of `CC(C)Sc1nc2cc(Cl)c(Cl)cc2nc1S(C)(=O)=O`, in assay [2], the Emax amounted to 46%.

Regarding `CS(=O)(=O)c1nc2cc(Cl)c(Cl)cc2nc1NC1CCCc2ccccc21` (stereo unspecified), the pEC50 in assay [1] was 6.36. In assay [2], the Emax amounted to 69%.

As for `CC(=O)NCCNc1nc2cc(Cl)c(Cl)cc2nc1S(C)(=O)=O`, the pEC50 in assay [1] was 5.15. In addition, the Emax in assay [2] came to 22%.

On to `CC(=O)NNc1nc2cc(Cl)c(Cl)cc2nc1S(C)(=O)=O`, for which, in assay [1], the pEC50 was 4.85. The Emax in assay [2] worked out at 32%.

Turning to `CC(C)Nc1nc2cc(Cl)c([N+](=O)[O-])c(C(F)(F)F)c2nc1S(C)(=O)=O`, the pEC50 in assay [1] was 5.30. The Emax in assay [2] is 31%.

Consider `CC(C)c1nc2cc(Cl)c(Cl)cc2nc1S(C)(=O)=O`, for which the pEC50 is 5.30 in assay [1] and 6.60 in assay [3]. In assay [2], the Emax amounted to 35%.

For `CC(C)c1nc2cc(Cl)c(Cl)cc2nc1O`, in assay [2], the Emax is less than 2%.

As for `CC(C)c1nc2cc(Cl)c(Cl)cc2nc1S(=O)(=O)CCC1OCCO1`, the results for the pEC50 in assay [1] and in assay [3] were 5.52 and 6.26, respectively. In assay [2], the Emax is 71%.

Regarding `Cc1nnc(S(=O)(=O)c2nc3cc(Cl)c(Cl)cc3nc2C(C)C)s1`, the pEC50 in assay [1] is 6.00. In assay [2], the Emax was found to be 47%.

Take `CS(=O)(=O)c1nc2cc(Cl)c(Cl)cc2nc1C(F)(F)F`: the pEC50 in assay [1] is 5.59; in assay [3], 7.04. Moreover, in assay [2], the Emax turned out to be 40%.

Take `CCN(CC)C(=O)c1nc2cc(Cl)c(Cl)cc2nc1C(C)C`: the Emax in assay [2] is less than 2%. For the same compound, the pEC50 in assay [3] was less than 5.00.

As for `Cc1nnc([S+]([O-])c2nc3cc(Cl)c(Cl)cc3nc2C(C)C)s1` (stereo unspecified), in assay [1], the pEC50 is 5.29. In addition, in assay [2], the Emax is 19%.

In the case of `Nc1nc2cc(Cl)c(Cl)cc2nc1C(F)(F)F`, the maximal effect (Emax) in assay [2] was less than 2%.

Take `CCC(C)Nc1nc2cc(Cl)c([N+](=O)[O-])cc2nc1S(C)(=O)=O` (stereo unspecified): the pEC50 in assay [1] was 5.37. Also, the Emax in assay [2] came out at 44%.

Take `CS(=O)(=O)c1nc2cc(Cl)c(Cl)cc2nc1N1CCC(=O)N1`: the pEC50 in assay [1] was 4.85. The Emax in assay [2] was found to be 38%.

On to `COC(=O)CCNS(=O)(=O)c1ccc(CS(=O)(=O)c2nc3cc(Cl)c(Cl)cc3nc2C(C)C)cc1`, for which the pEC50 in assay [1] was 5.31. Also, the Emax in assay [2] was 65%.

Consider `CCCc1nc2cc(C)c(C)cc2nc1S(C)(=O)=O`, for which the Emax in assay [2] was less than 2%.

Take `CCOP(=O)(OCC)c1nc2cc(Cl)c(Cl)cc2nc1C(F)(F)F`: in assay [2], the Emax is less than 2%.

For the compound `CCOC(=O)c1nc2cc(Cl)c(Cl)cc2nc1S(C)(=O)=O`, the pEC50 was less than 5.00 in assay [1] and 5.51 in assay [3]. The Emax in assay [2] was 24%.

Consider `CS(=O)(=O)c1nc2cc(Cl)c(Cl)cc2nc1NC1CCS(=O)(=O)C1` (stereo unspecified), for which, in assay [1], the pEC50 is 5.85. Moreover, the Emax in assay [2] came out at 43%.

On to `N#Cc1nc2cc(Cl)c(Cl)cc2nc1C(F)(F)F`, for which the Emax in assay [2] is less than 2%.

Take `CCCc1nc2cc(OC)c(OC)cc2nc1S(C)(=O)=O`: in assay [2], the Emax was less than 2%.

For the compound `CS(=O)(=O)c1nc2cc(Cl)c(Cl)cc2nc1N`, in assay [1], the pEC50 was 5.20. The Emax in assay [2] was found to be 24%.

`CC(C)n1c(S(C)(=O)=O)nc2cc(Cl)c(Cl)cc21`: the result in assay [1] was inactive.

For `CC(C)Nc1nc2c([N+](=O)[O-])c(Cl)c(Cl)cc2nc1S(C)(=O)=O`, the pEC50 in assay [1] was 5.82. Besides, the Emax in assay [2] worked out at 38%.

For the compound `CC(C)(C)Nc1nc2cc(Cl)c(Cl)cc2nc1S(C)(=O)=O`, the result in assay [4] and in assay [5] was Active. The pEC50 in assay [1] is 6.81. In addition, the Emax in assay [2] was 85%.

Consider `CCNc1nc2cc(Cl)c(Cl)cc2nc1S(C)(=O)=O`, for which the results for the pEC50 in assay [1] and in assay [3] were 6.14 and 6.96, respectively. The maximum response (Emax) in assay [2] is 46%.

With `CS(=O)(=O)c1nc2cc(Cl)c(Cl)cc2nc1N1CCCC1`, the pEC50 in assay [1] is 5.66. Moreover, the Emax in assay [2] worked out at 72%.

`CC(C)c1nc2cc(Cl)c(Cl)cc2nc1[S+](C)[O-]` (stereo unspecified): the pEC50 in assay [1] is 4.52; in assay [3], 5.96. For the same compound, the Emax in assay [2] stood at 29%.

For the origin of these results see ChEMBL document CHEMBL1140467, “Small molecule ago-allosteric modulators of the human glucagon-like peptide-1 (hGLP-1) receptor” (Bioorg Med Chem Lett, 2007).
